Results published in ChEMBL document CHEMBL4011627, “Hepatitis C Virus NS3/4A Protease Inhibitors Incorporating Flexible P2 Quinoxalines Target Drug Resistant Viral Variants” (J Med Chem, 2017).

How the values were obtained:
[1] = target: Hepatitis C virus serine protease, NS3/NS4A (Hepatitis C virus, UniProt A3EZI9+D2K2A8, D168A); assay: Inhibition of HCV genotype 1a NS3/4A protease D168A mutant using Ac-DE-Dap(QXL 520)-EE-Abu-psi-[COO]AS-C(5-FAMsp)-NH2 as substrate preincubated for 1 hr followed by substrate addition; design: species or system Hepatitis C virus subtype 1a
Outline: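 NS3/4A protease domain at 2 nM pre-incubated 1 h at room temperature with increasing inhibitor (at least 12 concentrations) in 50 mM Tris, 5% glycerol, 10 mM DTT, 0.6 mM LDAO, 4% DMSO. Reaction started with FRET substrate (final 200 nM), monitored kinetically (ex 485/em 530 nm). Three independent data sets; global Morrison fit for Ki.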

[2] = test system: Hepatitis C virus; assay: Antiviral activity against HCV genotype 1b Con1 harboring HCV genotype 1a H77 NS3 R155K mutant infected in human HuH7 cells assessed as inhibition of viral replication after 96 hrs by luciferase reporter gene assay; assay type: functional, cell-based, Hepacivirus hominis; settings: genotype 1b Con1, Huh-7, 96 h
[3] = test system: Hepatitis C virus; assay: Antiviral activity against HCV genotype 1b Con1 harboring HCV genotype 1a H77 NS3 A156T mutant infected in human HuH7 cells assessed as inhibition of viral replication after 96 hrs by luciferase reporter gene assay; assay type: functional, cell-based, Hepacivirus hominis; settings: genotype 1b Con1, Huh-7, 96 h
[4] = Inhibition of HCV genotype 1a NS3/4A protease using Ac-DE-Dap(QXL 520)-EE-Abu-psi-[COO]AS-C(5-FAMsp)-NH2 as substrate preincubated for 1 hr followed by substrate addition; design: species or system Hepatitis C virus subtype 1a
Outline: (§1)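 Protease domain at 2 nM preincubated 1 h at room temperature with inhibitor titrations (at least 12 concentrations) in 50 mM Tris, 5% glycerol, 10 mM DTT, 0.6 mM LDAO, 4% DMSO. Reaction started with fluorogenic substrate (200 nM final) and followed kinetically (ex 485/em 530 nm). Three independent data sets, fit globally to the Morrison equation for Ki.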

[5] = test system: Hepatitis C virus; assay: Antiviral activity against HCV genotype 1b Con1 harboring HCV genotype 1a H77 NS3 infected in human HuH7 cells assessed as inhibition of viral replication after 96 hrs by luciferase reporter gene assay; assay type: functional, cell-based, Hepacivirus hominis; settings: genotype 1b Con1, Huh-7, 96 h
[6] = test system: Hepatitis C virus; assay: Antiviral activity against HCV genotype 1b Con1 harboring HCV genotype 1a H77 NS3 D168V mutant infected in human HuH7 cells assessed as inhibition of viral replication after 96 hrs by luciferase reporter gene assay; assay type: functional, cell-based, Hepacivirus hominis; settings: genotype 1b Con1, Huh-7, 96 h
[7] = test system: Hepatitis C virus; assay: Antiviral activity against HCV genotype 1b Con1 harboring HCV genotype 1a H77 NS3 D168A mutant infected in human HuH7 cells assessed as inhibition of viral replication after 96 hrs by luciferase reporter gene assay; assay type: functional, cell-based, Hepacivirus hominis; settings: genotype 1b Con1, Huh-7, 96 h
[8] = Inhibition of HCV genotype 3a NS3/4A protease using Ac-DE-Dap(QXL520)-EE-Abu-psi-[COO]AS-C(5-FAMsp)-NH2 as substrate preincubated for 1 hr followed by substrate addition; design: species or system Hepatitis C virus subtype 3a; outline: as §1

| SMILES | Ki [1] | EC50 [2] | EC50 [3] | Ki [4] | EC50 [5] | EC50 [6] | EC50 [7] | Ki [8] |
| --- | --- | --- | --- | --- | --- | --- | --- | --- |
| COc1ccc2nc(C(C)C)c(O[C@@H]3C[C@H]4C(=O)N[C@]5(C(=O)NS(=O)(=O)C6CC6)C[C@H]5/C=C\CCCCC[C@H](NC(=O)OC5CCCC5)C(=O)N4C3)nc2c1 | 161 nM | 7.63 nM | 32.1 nM | 1.44 nM | 0.48 nM | 30.1 nM | 7.96 nM | – |
| COc1ccc2nc(Cl)c(O[C@@H]3C[C@H]4C(=O)N[C@]5(C(=O)NS(=O)(=O)C6(C)CC6)C[C@H]5/C=C\CCCCC[C@H](NC(=O)OC(C)(C)C)C(=O)N4C3)nc2c1 | 77.7 nM | 0.4 nM | 8.86 nM | 1.11 nM | 0.18 nM | 0.49 nM | 1.07 nM | 53.6 nM |
| CCc1nc2ccccc2nc1O[C@@H]1C[C@H]2C(=O)N[C@]3(C(=O)NS(=O)(=O)C4CC4)C[C@H]3/C=C\CCCCC[C@H](NC(=O)OC(C)(C)C)C(=O)N2C1 | 190 nM | 1.81 nM | 10.6 nM | 7.18 nM | 0.46 nM | 14 nM | 8.55 nM | – |
| COc1ccc2nc(C(F)(F)F)c(O[C@@H]3C[C@H]4C(=O)N[C@]5(C(=O)NS(=O)(=O)C6CC6)C[C@H]5/C=C\CCCCC[C@H](NC(=O)OC(C)(C)C)C(=O)N4C3)nc2c1 | 157 nM | 3.45 nM | 36.2 nM | 13.3 nM | 1.98 nM | 17.1 nM | 16.8 nM | 344 nM |
| COc1ccc2nc(C(C)C)c(O[C@@H]3C[C@H]4C(=O)N[C@]5(C(=O)NS(=O)(=O)C6CC6)C[C@H]5/C=C\CCCCC[C@H](NC(=O)OC(C)(C)C)C(=O)N4C3)nc2c1 | 239 nM | 5.02 nM | 25.7 nM | 4.27 nM | 1.43 nM | 23.7 nM | 15.3 nM | – |
| CCc1nc2ccc(OC)cc2nc1O[C@@H]1C[C@H]2C(=O)N[C@]3(C(=O)NS(=O)(=O)C4(C)CC4)C[C@H]3/C=C\CCCCC[C@H](NC(=O)OC(C)(C)C)C(=O)N2C1 | 55.2 nM | 1.8 nM | 4.52 nM | 1.82 nM | 0.43 nM | 6.42 nM | 4.97 nM | 171 nM |
| COc1ccc2nc(C)c(O[C@@H]3C[C@H]4C(=O)N[C@]5(C(=O)NS(=O)(=O)C6CC6)C[C@H]5/C=C\CCCCC[C@H](NC(=O)OC5CCCC5)C(=O)N4C3)nc2c1 | 31.9 nM | 0.89 nM | 2.88 nM | 0.93 nM | 0.11 nM | 4.32 nM | 2.63 nM | 147 nM |
| COc1ccc2nc(C)c(O[C@@H]3C[C@H]4C(=O)N[C@]5(C(=O)NS(=O)(=O)C6(C)CC6)C[C@H]5/C=C\CCCCC[C@H](NC(=O)OC5CCCC5)C(=O)N4C3)nc2c1 | 36.3 nM | 1.09 nM | 3.99 nM | 1.13 nM | 0.13 nM | – | 2.16 nM | 121 nM |
| CCc1nc2ccc(OC)cc2nc1O[C@@H]1C[C@H]2C(=O)N[C@]3(C(=O)NS(=O)(=O)C4(C)CC4)C[C@H]3/C=C\CCCCC[C@H](NC(=O)OC3CCCC3)C(=O)N2C1 | 55.2 nM | 2.07 nM | 10.6 nM | 1.37 nM | 0.16 nM | 7.08 nM | 3.45 nM | 186 nM |
| CCc1nc2ccccc2nc1O[C@@H]1C[C@H]2C(=O)N[C@]3(C(=O)NS(=O)(=O)C4CC4)C[C@H]3/C=C\CCCCC[C@H](NC(=O)OC3CCCC3)C(=O)N2C1 | 107 nM | 4.28 nM | 24.6 nM | 1.99 nM | 0.24 nM | 19.3 nM | 7.5 nM | – |
| COc1ccc2nc(C(F)(F)F)c(O[C@@H]3C[C@H]4C(=O)N[C@]5(C(=O)NS(=O)(=O)C6CC6)C[C@H]5/C=C\CCCCC[C@H](NC(=O)OC5CCCC5)C(=O)N4C3)nc2c1 | 115 nM | 7.97 nM | 117 nM | 7.55 nM | 4.86 nM | 24 nM | 15.1 nM | 757 nM |
| COc1ccc2nc(C(C)C)c(O[C@@H]3C[C@H]4C(=O)N[C@]5(C(=O)NS(=O)(=O)C6(C)CC6)C[C@H]5/C=C\CCCCC[C@H](NC(=O)OC5CCCC5)C(=O)N4C3)nc2c1 | 156 nM | 6.83 nM | 27.6 nM | 1.34 nM | 0.59 nM | 18.2 nM | 7.91 nM | – |
| COc1ccc2nc(C(F)(F)F)c(O[C@@H]3C[C@H]4C(=O)N[C@]5(C(=O)NS(=O)(=O)C6(C)CC6)C[C@H]5/C=C\CCCCC[C@H](NC(=O)OC5CCCC5)C(=O)N4C3)nc2c1 | 110 nM | 6.9 nM | 75.9 nM | 8.14 nM | 4.04 nM | 11.4 nM | 8.46 nM | 433 nM |
| CCc1nc2ccc(OC)cc2nc1O[C@@H]1C[C@H]2C(=O)N[C@]3(C(=O)NS(=O)(=O)C4CC4)C[C@H]3/C=C\CCCCC[C@H](NC(=O)OC(C)(C)C)C(=O)N2C1 | 82.4 nM | 1.75 nM | 9.65 nM | 3.29 nM | 0.33 nM | 9.1 nM | 6.31 nM | 204 nM |
| COc1ccc2nc(C(C)C)c(O[C@@H]3C[C@H]4C(=O)N[C@]5(C(=O)NS(=O)(=O)C6(C)CC6)C[C@H]5/C=C\CCCCC[C@H](NC(=O)OC(C)(C)C)C(=O)N4C3)nc2c1 | 211 nM | 4.14 nM | 21.2 nM | 0.58 nM | 1.86 nM | 18.1 nM | 11.9 nM | – |
| COc1ccc2nc(Cl)c(O[C@@H]3C[C@H]4C(=O)N[C@]5(C(=O)NS(=O)(=O)C6(C)CC6)C[C@H]5/C=C\CCCCC[C@H](NC(=O)OC5CCCC5)C(=O)N4C3)nc2c1 | 25.7 nM | 0.56 nM | 4.32 nM | 0.44 nM | 0.15 nM | 1.09 nM | 0.97 nM | 61 nM |
| CCc1nc2ccc(OC)cc2nc1O[C@@H]1C[C@H]2C(=O)N[C@]3(C(=O)NS(=O)(=O)C4CC4)C[C@H]3/C=C\CCCCC[C@H](NC(=O)OC3CCCC3)C(=O)N2C1 | 52.3 nM | 2.08 nM | 11.8 nM | 1.24 nM | 0.14 nM | 11.9 nM | 3.6 nM | 211 nM |
| COc1ccc2nc(C)c(O[C@@H]3C[C@H]4C(=O)N[C@]5(C(=O)NS(=O)(=O)C6(C)CC6)C[C@H]5/C=C\CCCCC[C@H](NC(=O)OC(C)(C)C)C(=O)N4C3)nc2c1 | 52 nM | 0.8 nM | 1.57 nM | 3.6 nM | 0.3 nM | 1.6 nM | 2.37 nM | 119 nM |
| COc1ccc2nc(C)c(O[C@@H]3C[C@H]4C(=O)N[C@]5(C(=O)NS(=O)(=O)C6CC6)C[C@H]5/C=C\CCCCC[C@H](NC(=O)OC(C)(C)C)C(=O)N4C3)nc2c1 | 50.9 nM | 1.17 nM | 5.95 nM | 3.4 nM | 0.39 nM | 3.17 nM | 4.24 nM | 152 nM |
| COc1ccc2nc(C(F)(F)F)c(O[C@@H]3C[C@H]4C(=O)N[C@]5(C(=O)NS(=O)(=O)C6(C)CC6)C[C@H]5/C=C\CCCCC[C@H](NC(=O)OC(C)(C)C)C(=O)N4C3)nc2c1 | 118 nM | 2.3 nM | 20.5 nM | 5.77 nM | 1.52 nM | 8.31 nM | 8.64 nM | 231 nM |
| COc1ccc2nc(Cl)c(O[C@@H]3C[C@H]4C(=O)N[C@]5(C(=O)NS(=O)(=O)C6CC6)C[C@H]5/C=C\CCCCC[C@H](NC(=O)OC5CCCC5)C(=O)N4C3)nc2c1 | 30.6 nM | 0.59 nM | 3.55 nM | 0.49 nM | 0.15 nM | 1.55 nM | 1.32 nM | 85.6 nM |
| COc1ccc2nc(Cl)c(O[C@@H]3C[C@H]4C(=O)N[C@]5(C(=O)NS(=O)(=O)C6CC6)C[C@H]5/C=C\CCCCC[C@H](NC(=O)OC(C)(C)C)C(=O)N4C3)nc2c1 | 39.8 nM | 0.44 nM | 16.2 nM | 1.07 nM | 0.16 nM | 0.73 nM | 1.42 nM | 67.5 nM |
